Tests used:
[1] = target: Coagulation factor X (Homo sapiens, UniProt P00742); assay: Inhibitory activity against coagulation factor X.
Procedure, shortened: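 Human Factor Xa (0.3 nM) with chromogenic substrate S-2765 (0.15 mM) in 50 mM Tris-HCl pH 8.0, 100 mM NaCl, 0.1% BSA. A405 background read taken at once, then 60 min at room temperature, then p-nitroaniline release rate at 405 nm. Duplicates at seven concentrations; % inhibition versus control; IC50 from four-parameter logistic fit, averaged over the duplicates.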

[2] = target: T1, Coagulation factor VII (Homo sapiens, UniProt P08709); assay: Inhibitory activity against tissue coagulation factor VII.
T1 sequence (P08709 whole entry): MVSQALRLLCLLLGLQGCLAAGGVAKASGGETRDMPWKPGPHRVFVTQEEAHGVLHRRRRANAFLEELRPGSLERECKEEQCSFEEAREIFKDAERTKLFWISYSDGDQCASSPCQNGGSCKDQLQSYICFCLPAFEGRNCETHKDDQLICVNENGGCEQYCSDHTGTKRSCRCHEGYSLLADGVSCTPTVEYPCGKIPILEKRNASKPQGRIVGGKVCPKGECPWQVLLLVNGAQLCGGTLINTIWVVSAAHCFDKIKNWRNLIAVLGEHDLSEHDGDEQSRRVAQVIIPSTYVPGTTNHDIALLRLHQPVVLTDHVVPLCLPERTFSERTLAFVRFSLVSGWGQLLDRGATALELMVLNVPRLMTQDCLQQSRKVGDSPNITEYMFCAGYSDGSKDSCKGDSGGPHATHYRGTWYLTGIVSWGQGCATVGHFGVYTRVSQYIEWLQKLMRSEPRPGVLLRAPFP
Procedure, shortened: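 Complex of recombinant soluble tissue factor (100 nM) and recombinant human Factor VIIa (2 nM). Substrate N-methylsulfonyl-D-Phe-Gly-Arg-p-nitroaniline at 0.4 mM in 5 mM CaCl2, 50 mM Tris-HCl pH 8.0, 100 mM NaCl, 0.1% BSA. Background A405 read first; after 60 min at room temperature, hydrolysis rate read at 405 nm. Duplicates at seven concentrations; IC50 is the duplicate average.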

[3] = target: Thrombin and coagulation factor VII (Homo sapiens) (UniProt P00734+P08709); assay: Selectivity for coagulation factor VIIa over thrombin IIa.; format: protein assay
[4] = target: Prothrombin (Homo sapiens, UniProt P00734); assay: Inhibitory activity against thrombin (IIa).
Procedure, shortened: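 Human thrombin (0.28 nM) with H-D-Phe-Pip-Arg-p-nitroaniline (0.06 mM) in 50 mM Tris-HCl pH 8.0, 100 mM NaCl, 0.1% BSA. Immediate background read at 405 nm, then 60 min at room temperature before measuring p-nitroaniline release rate at 405 nm. Seven concentrations in duplicate; % inhibition versus control; IC50 by four-parameter logistic regression.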

Chain of Coagulation factor X (P00742 41-179 limits assumed): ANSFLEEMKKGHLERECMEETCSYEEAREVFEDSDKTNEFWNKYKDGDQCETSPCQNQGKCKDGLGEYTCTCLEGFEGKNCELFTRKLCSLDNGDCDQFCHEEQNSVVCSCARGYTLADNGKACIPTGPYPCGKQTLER
Chain of Coagulation factor X (P00742 235-488 limits assumed): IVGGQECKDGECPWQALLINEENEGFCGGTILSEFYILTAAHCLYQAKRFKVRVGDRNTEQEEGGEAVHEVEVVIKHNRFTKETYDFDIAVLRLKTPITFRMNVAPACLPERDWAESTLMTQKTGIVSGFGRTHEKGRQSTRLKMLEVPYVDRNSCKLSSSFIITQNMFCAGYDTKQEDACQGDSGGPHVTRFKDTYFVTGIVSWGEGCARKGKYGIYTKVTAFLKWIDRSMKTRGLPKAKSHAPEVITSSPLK

Row | IC50 [1] | IC50 [2] | Selectivity [3] | IC50 [4] | SMILES
1 | 610 nM | 680 nM | 5 | 3420 nM | N=C(N)NCCC[C@H](NC(=O)[C@H](Cc1ccc(Cl)cc1)NC(=O)[C@@H](Cc1ccccc1)NS(=O)(=O)Cc1ccccc1)C(=O)c1nccs1
2 | 2000 nM | 13700 nM | 1 | 12900 nM | CS(=O)(=O)CC[C@H](NC(=O)[C@@H](Cc1ccccc1)NS(=O)(=O)Cc1ccccc1)C(=O)N[C@@H](CCCN=C(N)N)C(=O)c1nccs1

Source: ChEMBL document CHEMBL1145084, “Polymer-assisted solution-phase library synthesis and crystal structure of alpha-ketothiazoles as tissue factor VIIa inhibitors” (J Med Chem, 2003)
